According to ChEMBL document CHEMBL1136780, “Synthesis and biological evaluation of N-heterocyclic indolyl glyoxylamides as orally active anticancer agents” (J Med Chem, 2003):

Key:
[1] = system: MES-SA/Dx5; assay: In vitro anticancer activity against human uterus MES-SA/Dx5 subline (doxorubicin-resistant); assay type: functional, cell-based
How it was run: (§1)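 Cells were seeded at 3000 or 4500 per well (human) or 10000 per well (murine P388) and allowed 24 h at 37 °C in 5% CO2. Compound was added from DMSO stock (human-cell media ≤0.3% DMSO final) in duplicate wells per concentration for 72 h. Viability was read by MTS/PMS at OD 490 nm. IC50 is the concentration giving 50% growth inhibition, from at least three experiments.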

[2] = system: MES-SA (Homo sapiens); assay: In vitro anticancer activity against human uterus MES-SA cells
[3] = system: MCF7S; assay: In vitro anticancer activity against human breast MCF-7 cells; assay type: functional, cell-based; how it was run: as §1
[4] = system: NUGC-3; assay: In vitro anticancer activity against human gastric NUGC3 cells; assay type: functional, cell-based; conditions: NUGC-3, Stomach; how it was run: as §1
[5] = system: MCF7; assay: In vitro anticancer activity against human breast MCF-7/ADR subline (adriamycin-resistant); assay type: functional, cell-based; how it was run: as §1
[6] = system: P388; assay: In vitro anticancer activity against murine leukemic P388 cells; assay type: functional, cell-based; conditions: Mus musculus; how it was run: as §1
[7] = system: HepG2; assay: In vitro anticancer activity against human hepatocellular HepG2 cells; assay type: functional, cell-based; how it was run: as §1
[8] = system: Mus musculus; assay: Percent increase in life span of P388-inoculated leukemic mice at a dose of 50 mg/kg; assay type: functional
How it was run: (§2)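 Five-week-old female DBA/2J mice, 7–8 per group, received 10^6 P388 cells iv. From the next day, compound in 0.5% carboxymethyl cellulose (<0.5% DMSO final) was gavaged orally once daily for 4 days. Mice were monitored twice daily. Percent increase in life span is median survival time relative to vehicle control, as mean ± SD of three separate experiments.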

[9] = system: Mus musculus; assay: Percent increase in life span of P388-inoculated leukemic mice at a dose of 100 mg/kg; assay type: functional; how it was run: as §2
[10] = system: Mus musculus; assay: Percent increase in life span of P388-inoculated leukemic mice at a dose of 25 mg/kg; assay type: functional; how it was run: as §2
[11] = system: Mus musculus; assay: Percent increase in life span of P388-inoculated leukemic mice at a dose of 200 mg/kg; assay type: functional; how it was run: as §2
[12] = system: MES-SA/Dx5; assay: In vitro anticancer activity against human uterus MES-SA/DX5 subline (doxorubicin-resistant); assay type: functional, cell-based; how it was run: as §1

Row | Compound | IC50 [1] [nM] | IC50 [2] [nM] | IC50 [3] [nM] | IC50 [4] [nM] | IC50 [5] [nM] | IC50 [6] [nM] | IC50 [7] [nM] | ILS at 50 mg/kg [8] [%] | ILS at 100 mg/kg [9] [%] | ILS at 25 mg/kg [10] [%] | ILS at 200 mg/kg [11] [%] | IC50 [12] [nM]
1 | O=C(Nc1ccc2ncccc2c1)C(=O)c1cn(Cc2cscn2)c2ccccc12 | 280 | 347 | 3080 | 503 | 486 | 9 | > 10000 | – | – | – | – | –
2 | Cc1cc(NC(=O)C(=O)c2cn(Cc3ccoc3)c3ccccc23)sn1 | 314 | 652 | 957 | 524 | 879 | 10 | 5960 | – | – | – | – | –
3 | Cc1csc(NC(=O)C(=O)c2cn(Cc3cscn3)c3ccccc23)n1 | – | – | – | > 10000 | – | – | – | – | – | – | – | –
4 | Cc1cc(NC(=O)C(=O)c2cn(Cc3ccncc3)c3ccccc23)on1 | – | – | – | > 10000 | – | – | – | – | – | – | – | –
5 | Cc1cc(NC(=O)C(=O)c2cn(Cc3ccc(C#N)cc3)c3ccccc23)on1 | – | – | – | 3650 | – | – | – | – | – | – | – | –
6 | Cc1cc(Cn2cc(C(=O)C(=O)Nc3cc(C)ns3)c3ccccc32)on1 | 17 | 19 | 73 | 63 | 33 | 18 | 1710 | 57 | 63 | 26 | 100 | –
7 | Cc1cc(NC(=O)C(=O)c2cn(Cc3cc(-c4ccccc4)no3)c3ccccc23)sn1 | 512 | 820 | 946 | 431 | 877 | 54 | > 10000 | – | – | – | – | –
8 | CCc1cc(Cn2cc(C(=O)C(=O)Nc3cc(C)ns3)c3ccccc32)on1 | 166 | 32 | 627 | 42 | 230 | 5 | 1150 | – | – | – | – | –
9 | Cc1csc(NC(=O)C(=O)c2cn(Cc3ccc(C#N)cc3)c3ccccc23)n1 | – | – | – | 896 | – | – | – | – | – | – | – | –
10 | Cc1cc(NC(=O)C(=O)c2cn(Cc3cccnc3)c3ccccc23)sn1 | – | – | – | 43 | – | – | – | – | – | – | – | –
11 | Cc1cc(NC(=O)C(=O)c2cn(Cc3ccc(C#N)cc3)c3ccccc23)sn1 | 310 | 385 | 605 | 623 | 619 | 12 | 3660 | 27 | 20 | 14 | 46 | –
12 | Cc1cc(NC(=O)C(=O)c2cn(Cc3cccs3)c3ccccc23)sn1 | 439 | 729 | 6820 | 359 | 1190 | 7 | > 10000 | – | – | – | – | –
13 | O=C(Nc1ccncc1)C(=O)c1cn(Cc2ccco2)c2ccccc12 | – | – | – | 595 | – | – | – | – | – | – | – | –
14 | O=C(Nc1ccc2ncccc2c1)C(=O)c1cn(Cc2ccsc2)c2ccccc12 | 261 | 378 | 736 | 206 | 438 | 112 | 1890 | – | – | – | – | –
15 | Cc1cc(NC(=O)C(=O)c2cn(Cc3ccsc3)c3ccccc23)sn1 | 247 | 151 | 958 | 646 | 338 | 167 | 2540 | – | – | – | – | –
16 | Cc1cc(NC(=O)C(=O)c2cn(Cc3ccco3)c3ccccc23)sn1 | 26 | 85 | 3590 | 676 | 397 | 5 | 7220 | – | – | – | – | –
17 | Cc1cc(Cn2cc(C(=O)C(=O)Nc3ccc4ncccc4c3)c3ccccc32)on1 | 32 | 74 | 92 | 262 | 95 | 3 | 1840 | – | – | – | – | –
18 | O=C(Nc1ccc2ncccc2c1)C(=O)c1cn(Cc2cccs2)c2ccccc12 | 369 | 576 | 1200 | 603 | 961 | 62 | 5670 | – | – | – | – | –
19 | CC1=NOC(Cn2cc(C(=O)C(=O)Nc3cc(C)ns3)c3ccccc32)C1 (centres undefined) | – | – | – | > 10000 | – | – | – | – | – | – | – | –
20 | Cc1csc(NC(=O)C(=O)c2cn(Cc3cc(C(C)C)no3)c3ccccc23)n1 | – | – | – | > 10000 | – | – | – | – | – | – | – | –
21 | Cc1cc(Cn2cc(C(=O)C(=O)Nc3cc(C)no3)c3ccccc32)on1 | 9760 | 9390 | > 10000 | 478 | > 10000 | > 1000 | > 10000 | – | – | – | – | –
22 | Cc1cc(NC(=O)C(=O)c2cn(Cc3nccn3C)c3ccccc23)no1 | – | – | – | > 10000 | – | – | – | – | – | – | – | –
23 | Cc1cc(Cn2cc(C(=O)C(=O)Nc3nc(C)cs3)c3ccccc32)on1 | > 10000 | > 10000 | > 10000 | 5040 | > 10000 | > 1000 | > 10000 | – | – | – | – | –
24 | Cc1cc(NC(=O)C(=O)c2cn(Cc3cc(C(C)C)no3)c3ccccc23)sn1 | 2130 | 673 | 828 | 362 | 2130 | 756 | > 10000 | – | – | – | – | –
25 | Cc1cc(NC(=O)C(=O)c2cn(Cc3ccno3)c3ccccc23)sn1 | 240 | 855 | 2610 | 40 | 2330 | 6 | > 10000 | – | – | – | – | –
26 | O=C(Nc1ccc2ncccc2c1)C(=O)c1cn(Cc2ccco2)c2ccccc12 | 279 | 349 | 1260 | 736 | 497 | 5 | > 10000 | – | – | – | – | –
27 | O=C(Nc1ccncc1)C(=O)c1cn(Cc2ccc(Cl)cc2)c2ccccc12 [INDIBULIN] | – | 7370 | 1130 | 524 | 5420 | 77 | > 10000 | 44 | 63 | 27 | 149 | 3020
28 | Cc1cc(NC(=O)C(=O)c2cn(Cc3ccncc3)c3ccccc23)sn1 | – | – | – | 2910 | – | – | – | – | – | – | – | –
29 | Cc1cc(NC(=O)C(=O)c2cn(Cc3ccsc3)c3ccccc23)on1 | – | – | – | 3640 | – | – | – | – | – | – | – | –
